Measured values as given in ChEMBL document CHEMBL2150978, “Phosphorodiamidates as a promising new phosphate prodrug motif for antiviral drug discovery: application to anti-HCV agents” (J Med Chem, 2011).

What was measured:
Hepatitis C virus = test: Antiviral activity against Hepatitis C virus subtype 1b Con1 infected in human Huh7 cells assessed as inhibition of HCV replicon-encoded Renilla luciferase reporter activity after 72 hrs by HCV replicon assay; format: functional, organism-based, Hepacivirus hominis; details: Con1, Huh-7, 72 h
Outline: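 Huh7 cells stably carrying a bicistronic subgenomic genotype 1b (Con1) replicon with Renilla luciferase reporter, seeded at 2 × 10⁴ cells/well the day before. Four-fold serial dilutions in growth medium, no-drug controls on each plate; 3 days at 37 °C, 5% CO₂. Luciferase reagent 20 min, then luminescence (RLU) read; EC₅₀ derived.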

[1] = Cytotoxicity against human HuH7 cells after 3 days; format: cell-based, Huh-7
Outline: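 Huh7 replicon cells seeded at 2 × 10⁴ per well one day before dosing. Four-fold serial dilutions in growth medium, no-drug controls on each plate. Incubated 3 days at 37 °C, 5% CO₂. Viability read by CellTiter-Glo luminescence after 20 min with reagent.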

Compound	EC50 (Hepatitis C virus) [µM]	EC90 (Hepatitis C virus) [µM]	CC50 at 72 h [1] [µM]
CCOc1nc(N)nc2c1ncn2[C@@H]1O[C@H](CO)[C@@H](O)[C@@]1(C)O	9.5	24.5	> 100
COC(=O)[C@H](C)NP(=O)(N[C@@H](C)C(=O)OC)OC[C@H]1O[C@@H](n2cnc3c(OC)nc(N)nc32)[C@](C)(O)[C@@H]1O (mixture of isomers)	5.9	> 10	> 100
CCOC(=O)[C@H](C)NP(=O)(N[C@@H](C)C(=O)OCC)OC[C@H]1O[C@@H](n2cnc3c(OC)nc(N)nc32)[C@](C)(O)[C@@H]1O (mixture of isomers)	1.2	4.1	> 100
CCCOC(=O)[C@H](C)NP(=O)(N[C@@H](C)C(=O)OCCC)OC[C@H]1O[C@@H](n2cnc3c(OC)nc(N)nc32)[C@](C)(O)[C@@H]1O (mixture of isomers)	0.28	1.2	> 100
COc1nc(N)nc2c1ncn2[C@@H]1O[C@H](COP(=O)(N[C@@H](C)C(=O)OC(C)C)N[C@@H](C)C(=O)OC(C)C)[C@@H](O)[C@@]1(C)O (mixture of isomers)	0.49	2.1	> 100
COc1nc(N)nc2c1ncn2[C@@H]1O[C@H](COP(=O)(N[C@@H](C)C(=O)OCCC(C)(C)C)N[C@@H](C)C(=O)OCCC(C)(C)C)[C@@H](O)[C@@]1(C)O (mixture of isomers)	0.02	0.09	71
COc1nc(N)nc2c1ncn2[C@@H]1O[C@H](COP(=O)(N[C@@H](C)C(=O)OC2CCC2)N[C@@H](C)C(=O)OC2CCC2)[C@@H](O)[C@@]1(C)O (mixture of isomers)	0.32	0.8	> 100
COc1nc(N)nc2c1ncn2[C@@H]1O[C@H](COP(=O)(N[C@@H](C)C(=O)OC2CCCCC2)N[C@@H](C)C(=O)OC2CCCCC2)[C@@H](O)[C@@]1(C)O (mixture of isomers)	0.05	0.19	> 100
COc1nc(N)nc2c1ncn2[C@@H]1O[C@H](COP(=O)(N[C@@H](C)C(=O)OCc2ccccc2)N[C@@H](C)C(=O)OCc2ccccc2)[C@@H](O)[C@@]1(C)O (mixture of isomers)	0.49	1.6	> 100
COc1nc(N)nc2c1ncn2[C@@H]1O[C@H](COP(=O)(N[C@@H](C)C(=O)O[C@@H](C)c2ccccc2)N[C@@H](C)C(=O)O[C@@H](C)c2ccccc2)[C@@H](O)[C@@]1(C)O (mixture of isomers)	0.49	1.7	88
COc1nc(N)nc2c1ncn2[C@@H]1O[C@H](COP(=O)(N[C@@H](C)C(=O)OCc2ccc(F)cc2F)N[C@@H](C)C(=O)OCc2ccc(F)cc2F)[C@@H](O)[C@@]1(C)O (mixture of isomers)	0.26	1.07	54
COc1nc(N)nc2c1ncn2[C@@H]1O[C@H](COP(=O)(N[C@@H](C)C(=O)OC2CCCCO2)N[C@@H](C)C(=O)OC2CCCCO2)[C@@H](O)[C@@]1(C)O (mixture of isomers)	13.3	29.3	> 100
COc1nc(N)nc2c1ncn2[C@@H]1O[C@H](COP(=O)(N[C@@H](C)C(=O)OCC(C)C)N[C@@H](C)C(=O)OCC(C)C)[C@@H](O)[C@@]1(C)O (mixture of isomers)	0.07	0.26	> 100
COc1nc(N)nc2c1ncn2[C@@H]1O[C@H](COP(=O)(N[C@@H](C)C(=O)OCC2CC2)N[C@@H](C)C(=O)OCC2CC2)[C@@H](O)[C@@]1(C)O (mixture of isomers)	0.21	0.66	> 100
COC(=O)C[C@H](NP(=O)(N[C@@H](CC(=O)OC)C(=O)OC)OC[C@H]1O[C@@H](n2cnc3c(OC)nc(N)nc32)[C@](C)(O)[C@@H]1O)C(=O)OC (mixture of isomers)	10.2	> 40	> 100
COc1nc(N)nc2c1ncn2[C@@H]1O[C@H](COP(=O)(N[C@@H](CC(=O)OCc2ccccc2)C(=O)OCc2ccccc2)N[C@@H](CC(=O)OCc2ccccc2)C(=O)OCc2ccccc2)[C@@H](O)[C@@]1(C)O (mixture of isomers)	0.61	1.9	> 100
COc1nc(N)nc2c1ncn2[C@@H]1O[C@H](COP(=O)(NCC(=O)OCc2ccccc2)NCC(=O)OCc2ccccc2)[C@@H](O)[C@@]1(C)O (mixture of isomers)	0.6	1.8	> 100
COc1nc(N)nc2c1ncn2[C@@H]1O[C@H](COP(=O)(NCC(=O)OCC(C)(C)C)NCC(=O)OCC(C)(C)C)[C@@H](O)[C@@]1(C)O (mixture of isomers)	0.13	0.6	> 100

Compound	EC50 (Hepatitis C virus) [µM]	EC90 (Hepatitis C virus) [µM]	CC50 at 72 h [1] [µM]
COc1nc(N)nc2c1ncn2[C@@H]1O[C@H](COP(=O)(N[C@@H](CC(C)C)C(=O)OC2CCCCC2)N[C@@H](CC(C)C)C(=O)OC2CCCCC2)[C@@H](O)[C@@]1(C)O (mixture of isomers)	0.45	2	20
COc1nc(N)nc2c1ncn2[C@@H]1O[C@H](COP(=O)(N[C@@H](CC(C)C)C(=O)OCc2ccccc2)N[C@@H](CC(C)C)C(=O)OCc2ccccc2)[C@@H](O)[C@@]1(C)O (mixture of isomers)	0.38	1.31	39
COc1nc(N)nc2c1ncn2[C@@H]1O[C@H](COP(=O)(N[C@@H](CC(C)C)C(=O)OCC(C)(C)C)N[C@@H](CC(C)C)C(=O)OCC(C)(C)C)[C@@H](O)[C@@]1(C)O (mixture of isomers)	0.47	2.4	27
CC[C@H](C)[C@H](NP(=O)(N[C@H](C(=O)OC)[C@@H](C)CC)OC[C@H]1O[C@@H](n2cnc3c(OC)nc(N)nc32)[C@](C)(O)[C@@H]1O)C(=O)OC (mixture of isomers)	5.17	29.5	> 100
CC[C@H](C)[C@H](NP(=O)(N[C@H](C(=O)OCc1ccccc1)[C@@H](C)CC)OC[C@H]1O[C@@H](n2cnc3c(OC)nc(N)nc32)[C@](C)(O)[C@@H]1O)C(=O)OCc1ccccc1 (mixture of isomers)	0.4	1.56	24
CC[C@H](C)[C@H](NP(=O)(N[C@H](C(=O)OCC(C)(C)C)[C@@H](C)CC)OC[C@H]1O[C@@H](n2cnc3c(OC)nc(N)nc32)[C@](C)(O)[C@@H]1O)C(=O)OCC(C)(C)C (mixture of isomers)	2.9	6.3	15
COc1nc(N)nc2c1ncn2[C@@H]1O[C@H](COP(=O)(N[C@@H](CCSC)C(=O)OC2CCCCC2)N[C@@H](CCSC)C(=O)OC2CCCCC2)[C@@H](O)[C@@]1(C)O (mixture of isomers)	0.6	2.6	51
COc1nc(N)nc2c1ncn2[C@@H]1O[C@H](COP(=O)(N[C@@H](CCSC)C(=O)OCc2ccccc2)N[C@@H](CCSC)C(=O)OCc2ccccc2)[C@@H](O)[C@@]1(C)O (mixture of isomers)	0.25	0.77	> 100
COc1nc(N)nc2c1ncn2[C@@H]1O[C@H](COP(=O)(N[C@@H](CCSC)C(=O)OCC(C)(C)C)N[C@@H](CCSC)C(=O)OCC(C)(C)C)[C@@H](O)[C@@]1(C)O (mixture of isomers)	2.22	5	> 100
COc1nc(N)nc2c1ncn2[C@@H]1O[C@H](COP(=O)(N[C@@H](Cc2ccccc2)C(=O)OC2CCCCC2)N[C@@H](Cc2ccccc2)C(=O)OC2CCCCC2)[C@@H](O)[C@@]1(C)O (mixture of isomers)	0.5	2	25
COc1nc(N)nc2c1ncn2[C@@H]1O[C@H](COP(=O)(N[C@@H](Cc2ccccc2)C(=O)OCc2ccccc2)N[C@@H](Cc2ccccc2)C(=O)OCc2ccccc2)[C@@H](O)[C@@]1(C)O (mixture of isomers)	0.32	1.35	67
COc1nc(N)nc2c1ncn2[C@@H]1O[C@H](COP(=O)(N[C@@H](Cc2ccccc2)C(=O)OCC(C)(C)C)N[C@@H](Cc2ccccc2)C(=O)OCC(C)(C)C)[C@@H](O)[C@@]1(C)O (mixture of isomers)	0.05	0.21	24
COc1nc(N)nc2c1ncn2[C@@H]1O[C@H](COP(=O)(N2CCC[C@H]2C(=O)OCc2ccccc2)N2CCC[C@H]2C(=O)OCc2ccccc2)[C@@H](O)[C@@]1(C)O (mixture of isomers)	0.52	1.8	> 100
COc1nc(N)nc2c1ncn2[C@@H]1O[C@H](COP(=O)(N2CCC[C@H]2C(=O)OCC(C)(C)C)N2CCC[C@H]2C(=O)OCC(C)(C)C)[C@@H](O)[C@@]1(C)O (mixture of isomers)	0.81	2	56
COc1nc(N)nc2c1ncn2[C@@H]1O[C@H](COP(=O)(N[C@H](C(=O)OC2CCCCC2)C(C)C)N[C@H](C(=O)OC2CCCCC2)C(C)C)[C@@H](O)[C@@]1(C)O (mixture of isomers)	2.5	10	20
COc1nc(N)nc2c1ncn2[C@@H]1O[C@H](COP(=O)(N[C@H](C(=O)OCC(C)(C)C)C(C)C)N[C@H](C(=O)OCC(C)(C)C)C(C)C)[C@@H](O)[C@@]1(C)O (mixture of isomers)	0.72	2.5	32
COC(=O)[C@H](Cc1ccc(OC(C)(C)C)cc1)NP(=O)(N[C@@H](Cc1ccc(OC(C)(C)C)cc1)C(=O)OC)OC[C@H]1O[C@@H](n2cnc3c(OC)nc(N)nc32)[C@](C)(O)[C@@H]1O (mixture of isomers)	0.11	0.5	89
